Data taken from ChEMBL document CHEMBL2169767 (J Med Chem, 2012).
Where a SMILES comes first, the peptide text is derived from it. [ ]: non-standard residue; d: D form. d1Nal = N[C@H](Cc1cccc2ccccc12)C(=O)O; Phg = N[C@H](C(=O)O)c1ccccc1

Legend:
[1] = test system: Rattus norvegicus; assay: Toxicity in rat assessed as decrease in activity at 1 nmol, icv measured over 120 mins; assay type: organism-based; details: in vivo, icv_or_intrathecal, 2 h
[2] = test system: Rattus norvegicus; assay: Toxicity in rat assessed as decrease in water consumption at 1 nmol, icv measured over 120 mins; assay type: organism-based; details: in vivo, icv_or_intrathecal, 2 h
[3] = biological target: T1, Growth hormone secretagogue receptor type 1 (Homo sapiens, UniProt Q92847); assay: Activation of human ghrelin receptor expressed in COS 7 cells using [2-3H]myo-inositol by inositol triphosphate turnover assay; assay type: functional, cell-based
Summary of the method: (§1)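 Stimulated with seven to nine peptide concentrations, stopped by aspirating medium. Lysate supernatant purified on anion-exchange resin. Emax = difference between constitutive activity and activity at maximal peptide effect; EC50 = half-maximal concentration.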

[4] = biological target: T1, Growth hormone secretagogue receptor type 1; assay: Displacement of [125I]-His-ghrelin from human ghrelin receptor expressed in COS7 cells incubated for 75 mins by scintillation counting based assay; assay type: cell-based, COS-7
[5] = biological target: T1, Growth hormone secretagogue receptor type 1; assay: Ratio of EC50 of ghrelin to EC50 of compound at human ghrelin receptor expressed in COS 7 cells using [2-3H]myo-inositol by inositol triphosphate turnover assay; assay type: functional, cell-based
[6] = biological target: T1, Growth hormone secretagogue receptor type 1; assay: Agonist activity at human ghrelin receptor expressed in COS 7 cells using [2-3H]myo-inositol by inositol triphosphate turnover assay relative to untreated control; assay type: functional, cell-based; summary of the method: as §1
[7] = biological target: Growth hormone secretagogue receptor type 1 (Homo sapiens, UniProt Q92847, F119S); assay: Agonist activity at FLAG-tagged human ghrelin receptor Phe119:Ser mutant expressed in COS 7 cells using [2-3H]myo-inositol by inositol triphosphate turnover assay; assay type: functional, cell-based
[8] = biological target: T1, Growth hormone secretagogue receptor type 1; assay: Agonist activity at FLAG-tagged human ghrelin receptor expressed in COS 7 cells using [2-3H]myo-inositol by inositol triphosphate turnover assay; assay type: functional, cell-based
Summary of the method: (§2)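 COS7 cells transiently or stably (hygromycin B 0.4 mg/mL) transfected with receptor; transient cells exposed 14 h to receptor DNA with metafectene. Day after transfection/seeding, labelled with [2-3H]myo-inositol (2 μCi/mL), then stimulated with seven to nine peptide concentrations; stopped by aspirating medium, lysate supernatant purified on anion-exchange resin. EC50 = half-maximal effect; Emax = difference between constitutive activity and maximal-effect activity.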

[9] = biological target: Growth hormone secretagogue receptor type 1 (Homo sapiens, UniProt Q92847, S123A); assay: Agonist activity at FLAG-tagged human ghrelin receptor Ser123:Ala mutant expressed in COS 7 cells using [2-3H]myo-inositol by inositol triphosphate turnover assay; assay type: functional, cell-based; summary of the method: as §2
Chain of Growth hormone secretagogue receptor type 1 (Homo sapiens, UniProt Q92847, S123A) (Q92847 whole entry S123A): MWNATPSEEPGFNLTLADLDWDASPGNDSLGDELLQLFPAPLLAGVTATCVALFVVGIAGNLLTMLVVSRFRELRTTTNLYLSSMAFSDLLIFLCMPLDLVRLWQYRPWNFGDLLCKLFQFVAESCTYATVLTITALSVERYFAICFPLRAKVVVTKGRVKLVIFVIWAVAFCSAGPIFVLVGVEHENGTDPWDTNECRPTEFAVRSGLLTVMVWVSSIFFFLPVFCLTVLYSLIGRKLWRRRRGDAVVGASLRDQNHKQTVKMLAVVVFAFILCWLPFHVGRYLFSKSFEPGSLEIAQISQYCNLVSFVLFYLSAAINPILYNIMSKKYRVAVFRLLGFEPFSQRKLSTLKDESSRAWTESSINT

T1 sequence (Q92847 whole entry): as the sequence (Q92847 whole entry S123A) above, with A123S counted along it
Chain of Growth hormone secretagogue receptor type 1 (Homo sapiens, UniProt Q92847, F119S) (Q92847 whole entry F119S): as the sequence (Q92847 whole entry S123A) above, with F119S, A123S counted along it

Compound | EC50 [3] [nM] | IC50 [4] [nM] | Ratio EC50 [5] | other results
CC(C)C[C@H](NC(=O)[C@H](CC(C)C)NC(=O)[C@@H](Cc1c[nH]c2ccccc12)NC(=O)[C@H](Cc1ccccc1)NC(=O)[C@@H](Cc1cccc2ccccc12)NC(=O)[C@@H](N)CCCCN)C(N)=O | – | – | – | Activity [1]: Toxic; Activity [2]: Toxic
CC(C)C[C@H](NC(=O)[C@H](CC(C)C)NC(=O)[C@@H](Cc1cccc2ccccc12)NC(=O)[C@H](Cc1ccccc1)NC(=O)[C@@H](Cc1cccc2ccccc12)NC(=O)[C@@H](N)CCCCN)C(N)=O | > 1000 | – | – | –
CC(C)C[C@H](NC(=O)[C@H](CC(C)C)NC(=O)[C@@H](Cc1ccc2ccccc2c1)NC(=O)[C@H](Cc1ccccc1)NC(=O)[C@@H](Cc1c[nH]c2ccccc12)NC(=O)[C@@H](N)CCCCN)C(N)=O | – | – | 9 | EC50 [7]: 13.4 nM; Ki [4]: 234 nM; EC50 [8]: 7.2 nM; Emax [6]: 156%; EC50 [9]: 6.7 nM
CC(C)C[C@H](NC(=O)[C@H](CC(C)C)NC(=O)[C@@H](Cc1ccc(C(=O)c2ccccc2)cc1)NC(=O)[C@H](Cc1ccccc1)NC(=O)[C@@H](Cc1c[nH]c2ccccc12)NC(=O)[C@@H](N)CCCCN)C(N)=O | > 1000 | ≥ 1000 | > 700 | –

Now from value to compound, other results behind:

EC50 [3] [nM] | IC50 [4] [nM] | Ratio EC50 [5] | Compound | other results
> 1000 | ≥ 1000 | > 700 | CC(C)C[C@H](NC(=O)[C@H](CC(C)C)NC(=O)[C@H](NC(=O)[C@H](Cc1ccccc1)NC(=O)[C@@H](Cc1c[nH]c2ccccc12)NC(=O)[C@@H](N)CCCCN)C(c1ccccc1)c1ccccc1)C(N)=O | –
> 1000 | ≥ 1000 | > 700 | CC(C)C[C@H](NC(=O)[C@H](CC(C)C)NC(=O)[C@@H](Cc1ccc(-c2ccccc2)cc1)NC(=O)[C@H](Cc1ccccc1)NC(=O)[C@@H](Cc1c[nH]c2ccccc12)NC(=O)[C@@H](N)CCCCN)C(N)=O | –
> 1000 | – | – | CC(C)C[C@H](NC(=O)[C@H](CC(C)C)NC(=O)[C@@H](Cc1c[nH]c2ccccc12)NC(=O)[C@@H](NC(=O)[C@@H](Cc1cccc2ccccc12)NC(=O)[C@@H](N)CCCCN)c1ccccc1)C(N)=O (H-K[d1Nal][Phg][dW]LL-NH2) | –
– | – | 12.8 | CC(C)C[C@H](NC(=O)[C@H](CC(C)C)NC(=O)[C@@H](Cc1cccc2ccccc12)NC(=O)[C@H](Cc1ccccc1)NC(=O)[C@@H](Cc1c[nH]c2ccccc12)NC(=O)[C@@H](N)CCCCN)C(N)=O | Ki [4]: 247 nM; Emax [6]: 54%
